Rin1 Abl inh: inhibitors of Rin1-Abl protein binding, primary screen, biochemical, TR-FRET; Tyrosine-protein kinase ABL1 (Homo sapiens) + Ras and Rab interactor 1 (Homo sapiens), …; inhibition, % at 7.35 µM; 360,000 compounds, 0.4% hits; in the data active = inhibition above about 5%, passing the limit was not always enough
Target sequence (P00519 whole entry, looked up): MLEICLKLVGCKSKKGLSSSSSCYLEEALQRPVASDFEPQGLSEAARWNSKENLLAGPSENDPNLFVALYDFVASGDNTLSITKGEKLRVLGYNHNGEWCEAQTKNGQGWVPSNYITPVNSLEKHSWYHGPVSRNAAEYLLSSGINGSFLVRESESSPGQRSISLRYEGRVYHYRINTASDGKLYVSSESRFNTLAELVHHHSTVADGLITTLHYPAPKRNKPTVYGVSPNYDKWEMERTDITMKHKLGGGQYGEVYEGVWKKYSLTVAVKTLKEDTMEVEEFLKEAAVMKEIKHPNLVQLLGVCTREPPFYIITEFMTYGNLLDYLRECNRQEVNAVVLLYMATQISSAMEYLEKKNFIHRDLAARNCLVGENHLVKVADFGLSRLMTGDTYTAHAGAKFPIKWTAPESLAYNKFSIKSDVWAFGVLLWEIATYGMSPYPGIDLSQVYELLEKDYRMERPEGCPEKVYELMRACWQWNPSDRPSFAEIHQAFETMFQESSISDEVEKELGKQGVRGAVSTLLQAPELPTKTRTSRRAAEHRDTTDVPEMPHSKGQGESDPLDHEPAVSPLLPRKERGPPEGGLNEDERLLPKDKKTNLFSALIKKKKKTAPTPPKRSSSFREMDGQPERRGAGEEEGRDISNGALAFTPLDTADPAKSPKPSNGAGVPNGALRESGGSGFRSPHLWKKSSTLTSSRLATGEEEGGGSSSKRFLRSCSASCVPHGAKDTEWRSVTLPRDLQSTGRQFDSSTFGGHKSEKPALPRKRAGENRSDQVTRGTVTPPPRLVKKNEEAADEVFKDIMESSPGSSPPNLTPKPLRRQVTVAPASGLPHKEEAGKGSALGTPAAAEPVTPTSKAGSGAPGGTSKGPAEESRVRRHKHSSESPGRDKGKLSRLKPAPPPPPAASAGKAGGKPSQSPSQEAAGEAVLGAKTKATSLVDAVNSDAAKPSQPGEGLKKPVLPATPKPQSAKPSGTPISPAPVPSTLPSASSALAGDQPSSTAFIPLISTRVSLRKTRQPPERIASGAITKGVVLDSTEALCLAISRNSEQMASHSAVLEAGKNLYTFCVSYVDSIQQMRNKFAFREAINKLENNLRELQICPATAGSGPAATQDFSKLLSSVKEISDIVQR
Target sequence (Q13671 whole entry, looked up): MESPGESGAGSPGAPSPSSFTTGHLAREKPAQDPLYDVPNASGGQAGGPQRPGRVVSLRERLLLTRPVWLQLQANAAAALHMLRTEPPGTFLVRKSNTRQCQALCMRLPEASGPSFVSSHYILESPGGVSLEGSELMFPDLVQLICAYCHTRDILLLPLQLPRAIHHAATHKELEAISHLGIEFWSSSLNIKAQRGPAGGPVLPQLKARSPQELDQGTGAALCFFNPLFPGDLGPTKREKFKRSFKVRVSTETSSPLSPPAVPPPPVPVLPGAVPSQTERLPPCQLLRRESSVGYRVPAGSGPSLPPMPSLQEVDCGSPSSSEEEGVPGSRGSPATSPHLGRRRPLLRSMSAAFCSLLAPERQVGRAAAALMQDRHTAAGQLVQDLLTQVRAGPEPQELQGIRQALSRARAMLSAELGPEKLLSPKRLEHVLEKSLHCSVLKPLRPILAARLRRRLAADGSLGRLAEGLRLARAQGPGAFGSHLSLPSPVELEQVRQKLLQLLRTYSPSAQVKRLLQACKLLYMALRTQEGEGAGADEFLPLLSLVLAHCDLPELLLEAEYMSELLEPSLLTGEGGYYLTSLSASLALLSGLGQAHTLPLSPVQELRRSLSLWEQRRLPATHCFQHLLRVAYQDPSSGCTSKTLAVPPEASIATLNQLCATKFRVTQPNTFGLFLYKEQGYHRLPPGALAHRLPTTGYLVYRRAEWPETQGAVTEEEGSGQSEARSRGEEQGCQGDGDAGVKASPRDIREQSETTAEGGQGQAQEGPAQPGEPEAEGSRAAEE
ARFGAP1 inh: inhibitors of rat ARFGAP1 GAP activity, primary screen, biochemical, fluorescence polarization, GDP tracer | 360,000 compounds, 0.26% hits | Arfgap1-stimulated ARF1 GTP hydrolysis, GDP FP detection | inhibition, % at 16.5 µM | ADP-ribosylation factor GTPase-activating protein 1 (Rattus norvegicus), Q62848;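 active = inhibition above a per-plate limit, mean inhibition of low control wells plus 3 SD, cut at about 25% in these data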;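 also: 0% = DMSO wells with enzyme and 100% = wells lacking Arfgap1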
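Material – truncated rat Arfgap1 GAP domain · Buffer or medium – HEPES-based buffer, pH 7.5 · Reagent – human ARF1(Δ1-17)-GTP substrate · Dosing – 16.5 µM single point, 1.26% DMSO · Schedule – GTP hydrolysis reaction 2 h at 25 °C · Technique – GDP detection by fluorescence polarization · Benchmarks – No-Arfgap1 wells (100%) versus DMSO full-reaction wells (0%) · Repeats – single replicate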
GalR3 antagonist: GalR3 antagonists in HEK293 cells, primary screen, cell-based, fluorescence readout. AID 651719, 2012. HEK293 GalR3-CNG cAMP membrane potential fluorescence; galR3 body fused to GalR1 C-terminus. Galanin receptor type 3 (Homo sapiens), O60755. 360,000 compounds, 0.44% hits. inhibition, % at 3 µM;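 active = inhibition above the screen-wide average plus 3 SD, cut at about 13% in these data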;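 also: forskolin and galanin both at EC90 stimulate the cells; cAMP rise reported by CNG channel membrane potential dye signal; 0% = forskolin plus galanin with DMSO and 100% = forskolin alone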
ASAP1 inh: inhibitors of human ASAP1 ArfGAP activity, primary screen, biochemical, fluorescence polarization; Arf-GAP with SH3 domain, ANK repeat and PH domain-containing protein 1 (Homo sapiens), …; ASAP1-stimulated ARF1 GTP hydrolysis, GDP FP detection; inhibition, % at 16.5 µM; 360,000 compounds, 0.19% hits; in the data active = inhibition above about 25%;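 also: 0% = vehicle with enzyme and substrate and 100% = no enzyme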
Rin1 Abl conf: Rin1-Abl binding inhibitor retest, confirmation, biochemical, TR-FRET; inhibition, % at 7.35 µM; 1,300 compounds, 49% hits; AID 602124, 2011; purified proteins; shares compounds with Rin1 Abl inh
GFP quencher: GFP fluorescence inhibitors and quenchers, artefact control for Rin1-Abl interaction inhibitor project, biochemical; AID 602125, 2011; 1,300 compounds, 8.5% hits; inhibition, % at 6.75 µM; inhibitors/quenchers counterscreen; shares compounds with Rin1 Abl inh;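 also: ABL1-eGFP fusion protein alone without its partner RIN1-SBP; 0% = protein with vehicle and 100% = wells lacking protein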
* = called active by the depositor; · = no result given. Hits are enriched below; roughly 1.2% of the tested compounds scored in any of these assays. Rule as the data show it, unless noted: active = inhibition above about 6.5%; inactive = the rest.

SMILES | Rin1 Abl inh | ARFGAP1 inh | GalR3 antagonist | ASAP1 inh | Rin1 Abl conf | GFP quencher
CC1=NN(c2ccc(C(=O)O)cc2)C(=O)/C1=C\c1ccc(OC(=O)c2cccs2)cc1 | 10.5* | 7.0 | -3.6 | -8.2 | -1.4 | -1.0
O=C(c1ccc(Cl)c(Cl)c1)N1CCC(=O)N(C(COCc2cccc(C(F)(F)F)c2)Cc2ccccc2)CC1 (stereo not given) | 23.4* | 2.6 | -7.3 | 10.3 | 23.9* | -0.9
Cc1ccc(-c2nnc(SCc3nc(N)nc(Nc4ccccc4C)n3)n2N)cc1 | 18.1* | 2.5 | -0.6 | -4.8 | 0.4 | -0.8
Cc1nc(-c2cccc(S(=O)(=O)N3CC(C)OC(C)C3)c2)cs1 (stereo not given) | -0.5 | 7.7 | -0.8 | -5.8 | · | ·
Cc1cc(C(=O)N/N=C/c2ccc(O)c(O)c2O)c(C)n1-c1ccccc1 | 20.1* | 4.8 | -3.5 | -4.6 | 10.8* | 7.8*
Cc1nn(CC(=O)Nc2ccc(C(=O)N3CCCCC3)cc2)c(=O)c2ccccc12 | 11.9* | 3.4 | -3.7 | 1.4 | 13.3* | -0.1
O=C(NCCOc1nc(N2CCCCC2)nc(N2CCOCC2)n1)Nc1ccccc1 | 0.9 | 0.3 | -7.2 | 4.9 | · | ·
CCOC(=O)N(C)[C@H]1C[C@H]2c3[nH]c4ccccc4c3CCN2C[C@H]1[C@H](C)O | 0.3 | -5.6 | -6.2 | 1.1 | · | ·
C[C@H]1CN(S(=O)(=O)C(C)(C)C)[C@@H](CCO)/C1=C\CCO | · | 1.0 | -2.0 | 6.2 | · | ·
CCCCNC(=O)C1(C)CCCCCN1Cc1cccc2c(OC)cc(C(=O)OCC)cc12 (stereo not given) | 6.9* | -10.6 | -9.3 | 4.5 | -2.2 | 0.6
CCCc1nc(NCCO)c(C#N)c2c1CCCC2 | 3.2 | -3.2 | -1.5 | -5.0 | · | ·
Nc1nnc(SCCOc2ccccc2)s1 | 4.3 | -0.2 | -5.0 | -4.0 | · | ·
C[C@@H]1COc2cc(NCCO)ccc2S(=O)(=O)N1 | · | -8.4 | -4.2 | 1.3 | · | ·
COC(=O)C1=C(C)N(Cc2cccc(C(F)(F)F)c2)C(=NCc2cc(OC)c(OC)c(OC)c2)NC1c1ccccc1 (stereo not given) | · | 15.1 | -8.4 | -3.7 | · | ·
CC1=NN(c2ccccc2)C(=O)/C1=C/c1ccc[nH]1 | -2.9 | -13.0 | -2.7 | 6.3 | · | ·
NC(=O)COC(=O)CCCSc1nc2ccccc2s1 | 11.4* | -9.4 | -2.5 | -7.6 | 11.3* | 0.7
NC(=O)c1nsc(C(=O)N(c2ccc3c(c2)OCCO3)C(C(=O)NCC2CCCO2)c2ccc(F)cc2)c1N (stereo not given) | 11.1* | -5.9 | -10.2 | 17.1 | 10.9* | -1.3
CCC(C)Nc1nc(Cl)nc(N(C#N)CN2C(=O)c3ccccc3S2(=O)=O)n1 (stereo not given) | -4.8 | 3.6 | -6.7 | -1.6 | · | ·
Cc1nn(CC(=O)Nc2ccc(C(=O)N3CCCC3)cc2)c(=O)c2ccccc12 | 9.9* | -16.3 | -2.5 | 2.3 | 7.4* | 2.3
COCCNC(=O)CS(=O)Cc1nc(-c2ccccc2C)oc1C (stereo not given) | 11.7* | -16.2 | · | -3.7 | -0.7 | 0.6
Cc1nnc(SCCOc2ccccc2)s1 | 11.2* | -7.6 | 4.4 | -7.4 | 7.9* | 0.5
CCOc1ccc(NC(=O)c2ccc(OCC3CCCO3)cc2)cc1S(=O)(=O)N(CC)CC (stereo not given) | -0.6 | 5.5 | -6.4 | 2.6 | · | ·
